In ChEMBL document CHEMBL1139372, “Docking studies on a new human immunodeficiency virus integrase-Mg-DNA complex: phenyl ring exploration and synthesis of 1H-benzylindole derivatives through fluorine substitutions” (J Med Chem, 2009):

Columns and labels:
[1] = target: T1, Human immunodeficiency virus type 1 integrase (Human immunodeficiency virus 1, UniProt Q7ZJM1); experiment: Inhibition of HIV1 integrase activity by ELISA
In short: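 In vitro overall integrase reaction measured by enzyme-linked immunosorbent assay; IC50 is the concentration giving 50% inhibition of overall integrase activity; average ± SD.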

[2] = target: T1, Human immunodeficiency virus type 1 integrase; experiment: Inhibition of HIV1 integrase strand transfer activity by ELISA
In short: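 Strand transfer step of integration measured in vitro by enzyme-linked immunosorbent assay; IC50 is the concentration giving 50% inhibition of strand transfer; average ± SD.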

[3] = system: Human immunodeficiency virus 1; experiment: Antiviral activity against HIV1 3B infected in human MT4 cells assessed as inhibition of virus-induced cytopathic effect by MTT assay; type: functional, organism-based; conditions: Human immunodeficiency virus 1, 3B
In short: (§1)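 Human lymphocyte MT-4 cultures infected with HIV-1; HIV-induced cytopathic effect read by MTT assay; EC50 is the concentration reducing cytopathic effect by 50%; average ± SD; SI is CC50/EC50.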

[4] = Cytotoxicity against human MT4 cells by MTT assay; type: cell-based
In short: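 Uninfected MT-4 cells; viability read by MTT assay; CC50 is the concentration reducing viability by 50%; average ± SD; SI is CC50/EC50.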

[5] = Selectivity index, ratio of CC50 for human MT4 cells to EC50 for HIV1 3B; type: toxicity, cell-based; conditions: read-out: Ratio CC50/EC50; in short: as §1

T1 sequence (Q7ZJM1 whole entry): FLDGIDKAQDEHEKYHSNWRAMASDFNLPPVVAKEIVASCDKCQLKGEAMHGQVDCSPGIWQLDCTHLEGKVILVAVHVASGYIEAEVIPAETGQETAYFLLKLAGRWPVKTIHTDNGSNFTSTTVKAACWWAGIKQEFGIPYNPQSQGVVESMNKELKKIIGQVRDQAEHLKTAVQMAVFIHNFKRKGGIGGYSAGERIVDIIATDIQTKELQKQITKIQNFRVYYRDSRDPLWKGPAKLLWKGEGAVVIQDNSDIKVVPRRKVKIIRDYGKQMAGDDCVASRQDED

Compound `COc1cccc2c1c(C(=O)/C=C(\O)C(=O)O)cn2Cc1cc(F)cc(F)c1` has an IC50 [1] of 0.44 µM, an IC50 [2] of 0.24 µM and an EC50 [3] of 2.78 µM. The CC50 [4] was 29.5 µM and the selectivity ratio [5] was 10.6.
In the case of `COc1cccc2c1c(C(=O)/C=C(\O)C(=O)O)cn2Cc1ccc(F)c(F)c1`, the IC50 [1] is reported as 0.42 µM, the IC50 [2] is reported as 0.6 µM and the EC50 [3] is reported as 2.8 µM. The CC50 [4] was 71 µM and the selectivity ratio [5] was 25.
For `COc1cccc2c1c(C(=O)/C=C(\O)C(=O)O)cn2Cc1cc(F)ccc1F`, the IC50 [1] was 0.05 µM, the IC50 [2] was 0.02 µM and the EC50 [3] was 0.41 µM. It also gave a CC50 [4] of 46.2 µM and a selectivity ratio [5] of 113.
For `COc1cccc2c1c(C(=O)/C=C(\O)C(=O)O)cn2Cc1ccc(F)c(F)c1F`, the IC50 [1] was 0.14 µM, the IC50 [2] was 0.28 µM and the EC50 [3] was 1.15 µM. The CC50 [4] was 22.8 µM and the selectivity ratio [5] was 19.9.
For `CCOC(=O)/C(O)=C/C(=O)c1cn(Cc2ccc(F)c(F)c2)c2cccc(OC)c12`, the IC50 [1] was 26.5 µM, the IC50 [2] was 1.56 µM and the EC50 [3] was 80.1 µM. The CC50 [4] was 125 µM and the selectivity ratio [5] was > 2.
`CCOC(=O)/C(O)=C/C(=O)c1cn(Cc2c(F)cccc2F)c2cccc(OC)c12` showed an IC50 [1] of 0.36 µM, an IC50 [2] of 0.07 µM and an EC50 [3] of 2.04 µM. The CC50 [4] was 63.4 µM and the selectivity ratio [5] was > 31.1.
In the case of `COc1cccc2c1c(C(=O)/C=C(\O)C(=O)O)cn2Cc1c(F)ccc(F)c1F`, the IC50 [1] is reported as 0.13 µM, the IC50 [2] is reported as 0.16 µM and the EC50 [3] is reported as 0.65 µM. For the same compound, the CC50 [4] was 49.4 µM and the selectivity ratio [5] was 75.5.
Work on `CCOC(=O)/C(O)=C/C(=O)c1cn(Cc2cccc(F)c2F)c2cccc(OC)c12` yielded an IC50 [1] of 0.005 µM, an IC50 [2] of 0.012 µM and an EC50 [3] of 1.9 µM. It also gave a CC50 [4] of 21.1 µM and a selectivity ratio [5] of 11.1.
`CCOC(=O)/C(O)=C/C(=O)c1cn(Cc2cccc(F)c2)c2cccc(OC)c12` gave an IC50 [1] of 0.3 µM, an IC50 [2] of 2.26 µM and an EC50 [3] of 2.21 µM. The CC50 [4] was 63.2 µM and the selectivity ratio [5] was 28.5.
`COc1cccc2c1c(C(=O)/C=C(\O)C(=O)O)cn2Cc1cccc(F)c1` showed an IC50 [1] of 0.03 µM, an IC50 [2] of 0.03 µM and an EC50 [3] of 0.38 µM. The CC50 [4] was 65.8 µM and the selectivity ratio [5] was 175.
Compound `COc1cccc2c1c(C(=O)/C=C(\O)C(=O)O)cn2Cc1ccc(F)cc1F` has an IC50 [1] of 0.01 µM, an IC50 [2] of 0.02 µM and an EC50 [3] of 0.41 µM. It also gave a CC50 [4] of 20.8 µM and a selectivity ratio [5] of 50.7.
For `COc1cccc2c1c(C(=O)/C=C(\O)C(=O)O)cn2Cc1ccccc1F`, the IC50 [1] was 0.07 µM, the IC50 [2] was 0.04 µM and the EC50 [3] was 0.31 µM. The CC50 [4] was 70.5 µM and the selectivity ratio [5] was 228.
`COc1cccc2c1c(C(=O)/C=C(\O)C(=O)O)cn2Cc1ccc(F)cc1` gave an EC50 [3] of 0.59 µM and a selectivity ratio [5] of 70.
Work on `CCOC(=O)/C(O)=C/C(=O)c1cn(Cc2ccc(F)cc2F)c2cccc(OC)c12` yielded an IC50 [1] of 0.11 µM, an IC50 [2] of 0.67 µM and an EC50 [3] of 1.95 µM. The CC50 [4] was 65.5 µM and the selectivity ratio [5] was 33.7.
`CCOC(=O)/C(O)=C/C(=O)c1cn(Cc2cc(F)c(F)c(F)c2)c2cccc(OC)c12` showed an IC50 [1] of 2 µM, an IC50 [2] of 1.41 µM and an EC50 [3] of 3.96 µM. For the same compound, the CC50 [4] was 33.4 µM and the selectivity ratio [5] was 8.4.
Compound `COc1cccc2c1c(C(=O)/C=C(\O)C(=O)O)cn2Cc1cc(F)c(F)c(F)c1` has an IC50 [1] of 0.06 µM, an IC50 [2] of 0.1 µM and an EC50 [3] of 2.21 µM. The CC50 [4] was 23.3 µM and the selectivity ratio [5] was 10.5.
`CCOC(=O)/C(O)=C/C(=O)c1cn(Cc2ccc(F)c(F)c2F)c2cccc(OC)c12` gave an IC50 [1] of 3.01 µM, an IC50 [2] of 1.15 µM and an EC50 [3] of 3.15 µM. The CC50 [4] was 42.7 µM and the selectivity ratio [5] was > 13.
With `CCOC(=O)/C(O)=C/C(=O)c1cn(Cc2cc(F)ccc2F)c2cccc(OC)c12` the IC50 [1] was 1.41 µM, the IC50 [2] was 0.4 µM and the EC50 [3] was 3.15 µM. It also gave a CC50 [4] of 41.2 µM and a selectivity ratio [5] of 13.1.
Compound `CCOC(=O)/C(O)=C/C(=O)c1cn(Cc2c(F)ccc(F)c2F)c2cccc(OC)c12` has an IC50 [1] of 0.17 µM, an IC50 [2] of 0.82 µM and an EC50 [3] of 4.84 µM. It also gave a CC50 [4] of 40.5 µM and a selectivity ratio [5] of 8.4.
Compound `COc1cccc2c1c(C(=O)/C=C(\O)C(=O)O)cn2Cc1cccc(F)c1F` has an IC50 [1] of 0.01 µM, an IC50 [2] of 0.12 µM and an EC50 [3] of 0.26 µM. For the same compound, the CC50 [4] was 17.5 µM and the selectivity ratio [5] was > 68.7.
Compound `CCOC(=O)/C(O)=C/C(=O)c1cn(Cc2ccccc2F)c2cccc(OC)c12` has an IC50 [1] of 0.38 µM, an IC50 [2] of 0.72 µM and an EC50 [3] of 1.4 µM. It also gave a CC50 [4] of 63.3 µM and a selectivity ratio [5] of 45.3.
`CCOC(=O)/C(O)=C/C(=O)c1cn(Cc2cc(F)cc(F)c2)c2cccc(OC)c12` gave an IC50 [1] of 1.52 µM, an IC50 [2] of 2.74 µM and an EC50 [3] of 5.94 µM. The CC50 [4] was 34.7 µM and the selectivity ratio [5] was > 5.8.
Compound `COc1cccc2c1c(C(=O)/C=C(\O)C(=O)O)cn2Cc1c(F)cccc1F` has an IC50 [1] of 0.13 µM, an IC50 [2] of 0.08 µM and an EC50 [3] of 0.41 µM. The CC50 [4] was 44.3 µM and the selectivity ratio [5] was 108.
